Key:
[1] = Ratio of unbound drug level in brain to plasma in Hartley guinea pig at 60 mg/kg, po measured at 12 hrs; format: ADME, organism-based, Cavia porcellus; set-up: dose 60 mg/kg, route oral; settings: brain and plasma (unbound), read-out: K(p,uu,brain)
How it was run: (§1)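 Male Hartley guinea pigs given single oral doses of 30, 60 or 100 mg/kg in 1% CMC/0.5% Tween/5 mM citrate in H₂O, 6–8 animals per cohort. Plasma, brain and CSF sampled at 1–12 h; free brain to free plasma ratio computed.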

[2] = Ratio of unbound drug level in brain to plasma in Sprague-Dawley rat at 60 mg/kg, po measured at 5 hrs; format: ADME, organism-based; set-up: dose 60 mg/kg, route oral; settings: brain and plasma (unbound), read-out: K(p,uu,brain)
How it was run: (§2)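 Male Sprague–Dawley rats dosed 60 mg/kg po in 1% CMC/0.5% Tween/5 mM citrate in H₂O; plasma, brain and CSF taken at 1, 3, 5, 8 and 12 h; unbound plasma and brain levels and their ratio determined.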

Cynomolgus monkey = experiment: Hepatic clearance in cynomolgus monkey at 0.5 mg/kg, iv; format: ADME, organism-based, Macaca fascicularis, Liver; set-up: dose 0.5 mg/kg, route intravenous; settings: in vivo
Plasma [3] = experiment: Unbound plasma concentration in CD-1 mouse at 3 mg/kg, iv and 10 mg/kg, po measured at 1 hr; format: ADME, organism-based; settings: in vivo
How it was run: (§3)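 Male CD-1 mice, 3 per cohort, dosed 3 mg/kg iv and 10 mg/kg po; plasma drawn at 1 and 4 h, brains harvested from oral groups only. Formulations varied by compound: 40% PEG 400/10% EtOH/50% H₂O; 30% captisol in H₂O; iv 50 mM citrate in saline (pH 4); po 1% CMC/0.5% Tween/5 mM citrate in H₂O.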

[4] = Ratio of unbound drug level in brain to plasma in Sprague-Dawley rat at 60 mg/kg, po measured at 3 hrs; format: ADME, organism-based; set-up: dose 60 mg/kg, route oral; settings: brain and plasma (unbound), read-out: K(p,uu,brain); how it was run: as §2
Brain = experiment: Fraction unbound in CD-1 mouse brain at 10 mg/kg, po measured at 1 hr; format: ADME, organism-based; set-up: dose 10 mg/kg, route oral; settings: in vivo
How it was run: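 Male CD-1 mice, 3 per cohort, dosed 10 mg/kg orally; brains harvested at 1 and 4 h.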

Plasma [5] = experiment: Unbound plasma concentration in Sprague-Dawley rat at 60 mg/kg, po measured at 8 hrs; format: ADME, organism-based; set-up: dose 60 mg/kg, route oral; settings: in vivo
How it was run: (§4)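 Male Sprague-Dawley rats were given a single 60 mg/kg oral dose in 1% CMC/0.5% Tween/5 mM citrate in H₂O. Free plasma concentration was determined at 1, 3, 5, 8 and 12 h. Brain, CSF and CSF Aβ₁₋₄₀ were sampled at the same times.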

[6] = Drug uptake in Hartley guinea pig CSF at 60 mg/kg, po measured at 3 hrs; format: ADME, organism-based, Cavia porcellus, Cerebrospinal fluid; set-up: dose 60 mg/kg, route oral; settings: read-out: Drug uptake
How it was run: (§5)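 Male Hartley guinea pigs, oral dosing (CMC/Tween/citrate suspension or PEG/EtOH/H₂O solution), six or eight animals per cohort; CSF drug concentration (nM) measured at each time point.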

[7] = Ratio of unbound drug level in brain to plasma in Sprague-Dawley rat at 60 mg/kg, po measured at 1 hr; format: ADME, organism-based; set-up: dose 60 mg/kg, route oral; settings: brain and plasma (unbound), read-out: K(p,uu,brain); how it was run: as §2
Plasma [8] = experiment: Unbound plasma concentration in Sprague-Dawley rat at 60 mg/kg, po measured at 3 hrs; format: ADME, organism-based; set-up: dose 60 mg/kg, route oral; settings: in vivo; how it was run: as §4
Cavia porcellus = experiment: Hepatic clearance in Hartley guinea pig at 3 mg/kg, iv; format: ADME, organism-based, Liver; set-up: dose 3 mg/kg, route intravenous; settings: in vivo
Mus musculus = experiment: Hepatic clearance in CD-1 mouse at 3 mg/kg, iv; format: ADME, organism-based, Liver; set-up: dose 3 mg/kg, route intravenous; settings: in vivo; how it was run: as §3
[9] = Drug uptake in Sprague-Dawley rat CSF at 60 mg/kg, po measured at 1 hr; format: ADME, organism-based, Cerebrospinal fluid; set-up: dose 60 mg/kg, route oral; settings: read-out: Drug uptake
How it was run: (§6)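 Male Sprague−Dawley rats dosed orally at 60 mg/kg in 1% CMC/0.5% Tween/5 mM citrate in H₂O; CSF compound concentration (nM) at 1–12 h.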

[10] = Unbound plasma concentration in Hartley guinea pig at 60 mg/kg, po measured at 5 hrs; format: ADME, organism-based, Cavia porcellus; set-up: dose 60 mg/kg, route oral; settings: in vivo
How it was run: (§7)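 Male Hartley guinea pigs were dosed orally at 30, 60 or 100 mg/kg, with six or eight animals per cohort. The vehicle was either a suspension in 1% CMC/0.5% Tween/5 mM citrate in H₂O or a 40/10/50 PEG/EtOH/H₂O solution, depending on compound. Unbound plasma concentration was sampled at 1–12 h post-dose alongside brain, CSF and CSF Aβ₁₋₄₀.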

Plasma [11] = experiment: Unbound plasma concentration in cynomolgus monkey at 0.5 mg/kg, iv and 100 mg/kg, po measured at 4 hrs; format: ADME, organism-based, Macaca fascicularis; settings: in vivo
How it was run: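 Female cynomolgus monkeys, three per dosing route, received 0.5 mg/kg iv and 100 mg/kg po. Unbound plasma concentration was reported at 2 h and 4 h post-dose.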

[12] = Intrinsic clearance in CD-1 mouse hepatocytes at 2 uM after 60 to 120 mins; format: ADME, cell-based, Hepatocyte; settings: read-out: CLH
[13] = Drug uptake in cynomolgus monkey CSF at 0.5 mg/kg, iv and 100 mg/kg, po measured at 2 hrs; format: ADME, organism-based, Macaca fascicularis, Cerebrospinal fluid; settings: read-out: Drug uptake
How it was run: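 Female cynomolgus monkeys, 3 per dosing route; iv formulation PEG400/EtOH/water (40/10/50) solution; oral suspension in 1% CMC, 0.5% Tween 80, 5 mM citrate buffer; CSF concentration measured.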

[14] = Fraction unbound in Hartley guinea pig brain at 60 mg/kg, po measured at 12 hrs; format: ADME, organism-based, Cavia porcellus; set-up: dose 60 mg/kg, route oral; settings: in vivo
[15] = Ratio of unbound drug level in brain to plasma in Hartley guinea pig at 30 mg/kg, po measured at 3 hrs; format: ADME, organism-based, Cavia porcellus; set-up: dose 30 mg/kg, route oral; settings: brain and plasma (unbound), read-out: K(p,uu,brain); how it was run: as §1
[16] = Fraction unbound in Hartley guinea pig brain at 60 mg/kg, po measured at 3 hrs; format: ADME, organism-based, Cavia porcellus; set-up: dose 60 mg/kg, route oral; settings: in vivo
[17] = Dissociation constant, pKa of the compound by parallel capillary electrophoresis method; format: physicochemical
How it was run: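 pKa determined by a 24-point parallel capillary electrophoresis method, quantitation by UV absorbance at 229 nm.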

[18] = Drug uptake in Hartley guinea pig CSF at 60 mg/kg, po measured at 12 hrs; format: ADME, organism-based, Cavia porcellus, Cerebrospinal fluid; set-up: dose 60 mg/kg, route oral; settings: read-out: Drug uptake; how it was run: as §5
[19] = Ratio of unbound drug level in brain to plasma in Hartley guinea pig at 60 mg/kg, po measured at 8 hrs; format: ADME, organism-based, Cavia porcellus; set-up: dose 60 mg/kg, route oral; settings: brain and plasma (unbound), read-out: K(p,uu,brain); how it was run: as §1
[20] = Drug uptake in Sprague-Dawley rat CSF at 60 mg/kg, po measured at 5 hrs; format: ADME, organism-based, Cerebrospinal fluid; set-up: dose 60 mg/kg, route oral; settings: read-out: Drug uptake; how it was run: as §6
[21] = Unbound plasma concentration in Hartley guinea pig at 60 mg/kg, po measured at 3 hrs; format: ADME, organism-based, Cavia porcellus; set-up: dose 60 mg/kg, route oral; settings: in vivo; how it was run: as §7
[22] = Drug uptake in Sprague-Dawley rat CSF at 60 mg/kg, po measured at 8 hrs; format: ADME, organism-based, Cerebrospinal fluid; set-up: dose 60 mg/kg, route oral; settings: read-out: Drug uptake; how it was run: as §6
[23] = Unbound plasma concentration in Hartley guinea pig at 60 mg/kg, po measured at 12 hrs; format: ADME, organism-based, Cavia porcellus; set-up: dose 60 mg/kg, route oral; settings: in vivo; how it was run: as §7
[24] = Unbound plasma concentration in Hartley guinea pig at 100 mg/kg, po measured at 3 hrs; format: ADME, organism-based, Cavia porcellus; set-up: dose 100 mg/kg, route oral; settings: in vivo; how it was run: as §7
[25] = Ratio of unbound drug level in brain to plasma in CD-1 mouse measured at 4 hrs; format: ADME; settings: CD-1, mouse, read-out: K(p,uu,brain)
How it was run: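 Male CD-1 mice given 10 mg/kg po, 3 per cohort; plasma and brain collected at 1 and 4 h. Free brain/plasma ratio from unbound concentrations; coverage ratio = free brain concentration divided by HEK293 Aβ₁₋₄₀ cell IC50.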

[26] = Ratio of unbound drug level in brain to plasma in Hartley guinea pig at 60 mg/kg, po measured at 3 hrs; format: ADME, organism-based, Cavia porcellus; set-up: dose 60 mg/kg, route oral; settings: brain and plasma (unbound), read-out: K(p,uu,brain); how it was run: as §1
[27] = Drug uptake in Hartley guinea pig CSF at 60 mg/kg, po measured at 8 hrs; format: ADME, organism-based, Cavia porcellus, Cerebrospinal fluid; set-up: dose 60 mg/kg, route oral; settings: read-out: Drug uptake; how it was run: as §5
[28] = Fraction unbound in Hartley guinea pig brain at 60 mg/kg, po measured at 5 hrs; format: ADME, organism-based, Cavia porcellus; set-up: dose 60 mg/kg, route oral; settings: in vivo
[29] = Fraction unbound in Hartley guinea pig brain at 100 mg/kg, po measured at 3 hrs; format: ADME, organism-based, Cavia porcellus; set-up: dose 100 mg/kg, route oral; settings: in vivo
[30] = Drug uptake in Hartley guinea pig CSF at 60 mg/kg, po measured at 5 hrs; format: ADME, organism-based, Cavia porcellus, Cerebrospinal fluid; set-up: dose 60 mg/kg, route oral; settings: read-out: Drug uptake; how it was run: as §5

CN1C(=O)[C@]2(N=C1N)c1cc(-c3cccnc3F)ccc1O[C@H]1CCOC[C@@H]12
Kp uu at 12 h [1]: > 3.7 | Kp uu at 5 h [2]: 0.029 | CLH (Cynomolgus monkey): 22 mL/min/kg | Cp(f) (Plasma [3]): 300 nM | Kp uu at 3 h [4]: 0.03 | Drug uptake(free) (Brain): 24 nM | Cp(f) (Plasma [5]): 1700 nM | concentration at 3 h [6]: 23 nM | Kp uu at 1 h [7]: 0.022 | Cp(f) (Plasma [8]): 2200 nM | CLH (Cavia porcellus): 110 mL/min/kg | CLH (Mus musculus): 41 mL/min/kg | concentration at 1 h [9]: 290 nM | Cp(f) [10]: 7 nM | Cp(f) (Plasma [11]): 1700 nM | CLint scaled at 2 µM [12]: 36 mL/min/kg | concentration at 2 h [13]: 110 nM | Drug uptake(free) [14]: 11 nM | Kp uu at 3 h [15]: 1.6 | Drug uptake(free) [16]: 34 nM | pKa [17]: 5.8 | concentration at 12 h [18]: 2.6 nM | Kp uu at 8 h [19]: > 1.7 | concentration at 5 h [20]: 200 nM | Cp(f) [21]: 23 nM | concentration at 8 h [22]: 130 nM | Cp(f) [23]: < 3 nM | Cp(f) [24]: 38 nM | Kp uu at 4 h [25]: 0.19 | Kp uu at 3 h [26]: 1.5 | concentration at 8 h [27]: 1.6 nM | Drug uptake(free) [28]: 12 nM | Drug uptake(free) [29]: 50 nM | concentration at 5 h [30]: 6.9 nM

Source: ChEMBL document CHEMBL3124885, “Discovery of 7-tetrahydropyran-2-yl chromans: β-site amyloid precursor protein cleaving enzyme 1 (BACE1) inhibitors that reduce amyloid β-protein (Aβ) in the central nervous system” (J Med Chem, 2014)
